# According to article PMC9053608 (RSC Advances, 2020):
# Marks after values point to notes of the source that are not given here. Ends that are not written are not given here.
# Experiments:
# [1] = tested on: E. coli ATCC 25922; assay: Antibacterial activity, microdilution assay; format: cell-based; conditions: microdilution (CLSI), 96-well, 24 h at 37 °C, absorbance 620 nm, n = 2
# Method in brief: (§1)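 MIC by CLSI broth microdilution. Peptide solutions at 200, 100, 50, 25, 12.5 and 6.2 μg mL−1 were mixed 9:1 with bacterial inoculum (5 × 10^6 CFU mL−1). Plates were incubated 24 h at 37 °C and read at A620. […] Duplicate runs (n = 2).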
# [2] = tested on: S. aureus ATCC 25923; assay: Antibacterial activity, microdilution assay; format: cell-based; conditions: microdilution (CLSI), 96-well, 24 h at 37 °C, absorbance 620 nm, n = 2
# Method in brief: as §1
# [3] = tested on: breast cancer cell line MDA-MB-468; assay: MTT cytotoxicity assay; format: cell-based, human; conditions: 37 °C, 5% FBS, mean ± SD (n = 3); for Cellular Viability (%), MDA-MB-468 cells, 2 h: peptide 200 μg mL−1, 2 h; for Cellular Viability (%), MDA-MB-468 cells, 24 h: peptide 200 μg mL−1, 24 h; for Cellular Viability (%), MDA-MB-468 cells, 48 h: peptide 200 μg mL−1, 48 h
# Method in brief: (§2)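 Cells (1 × 10^4 per well) adhered for 14 h at 37 °C in humidified 5% CO2. Medium was then replaced with equal volumes of supplemented RPMI (10%) and peptide solution (200–6.25 μg mL−1), giving 5% final FBS. After 2, 24 or 48 h, MTT (5 mg mL−1 stock) was added for 4 h at 37 °C. Formazan was dissolved in DMSO and read at A570; mean ± S.D., n = 3.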
# [4] = tested on: young human fibroblast primary cell culture; assay: MTT cytotoxicity assay; format: cell-based; conditions: 37 °C, 5% FBS, mean ± SD (n = 3); for Cellular Viability (%), Fibroblast cells, 2 h: peptide 200 μg mL−1, 2 h; for Cellular Viability (%), Fibroblast cells, 24 h: peptide 200 μg mL−1, 24 h; for Cellular Viability (%), Fibroblast cells, 48 h: peptide 200 μg mL−1, 48 h
# Method in brief: as §2
# [5] = tested on: MDA-MB-468 cells; assay: Morphologic changes by phase-contrast microscopy; format: cell-based, human; conditions: phase-contrast microscopy 20×, peptide at 134,61 μM, 24 h
# Method in brief: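 MDA-MB-468 cells (ATCC HTB-132), 1 × 10^4 per well, were allowed to adhere for 14 h at 37 °C in 5% CO2. Medium was then replaced with supplemented RPMI plus test compound, giving 5% FBS final. Plates were incubated at 37 °C in 5% CO2, and cells were photographed before MTT addition. Untreated cells were recorded alongside.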
Substance,"MIC, E. coli ATCC 25922 [1] [µM]","MIC, S. aureus ATCC 25923 [2] [µM]","Cellular Viability (%), MDA-MB-468 cells, 2 h [3] [%]","Cellular Viability (%), MDA-MB-468 cells, 24 h [3] [%]","Cellular Viability (%), MDA-MB-468 cells, 48 h [3] [%]","Cellular Viability (%), Fibroblast cells, 2 h [4]","Cellular Viability (%), Fibroblast cells, 24 h [4]","Cellular Viability (%), Fibroblast cells, 48 h [4]",morphological changes in MDA-MB-468 cells [5]
RAQWRWQWR-NH2 [Peptide A2],146,146,62 ± 4,63 ± 4,58 ± 6,100 ± 2 ^a %,94 ± 2 ^a %,87 ± 2 ^a %,significant morphological changes associated with the cytotoxic effect were not observed
RWQWAWQWR-NH2 [Peptide A5],,143,71 ± 8,62 ± 7,64 ± 4,99 ± 1 ^a %,81 ± 1 ^b %,82 ± 1 ^a %,"morphological changes were observed, acquiring rounded forms"
RWQWRAQWR-NH2 [Peptide A6],37,,55 ± 6,49 ± 5,52 ± 5,100 ± 2 ^a %,88 ± 2 ^a %,79 ± 4 ^a %,significant morphological changes associated with the cytotoxic effect were not observed
RWQWRWAWR-NH2 [Peptide A7],18,140,59 ± 6,57 ± 3,56 ± 1,96 ± 5 ^a %,100 ± 1 ^a %,79 ± 5 ^a %,"morphological changes were observed, acquiring rounded forms"
RWQWRWQAR-NH2 [Peptide A8],37,146,69 ± 5,62 ± 5,61 ± 6,100 ± 1 ^a %,94 ± 1 ^a %,85 ± 4 ^a %,significant morphological changes associated with the cytotoxic effect were not observed
RWQWRWQWA-NH2 [Peptide A9],143,143,64 ± 7,55 ± 6,65 ± 7,100 ± 4 ^a %,98 ± 3 ^a %,100 ± 3 ^a %,
